HUVEC inhibit = blocks proliferation of human endothelial cells; HUVEC proliferation, CellTiter-Glo luminescence, 72 h; hits give low values; viability, % at 10 µM (by protocol); 1.1% of 86,000 active; AID 648;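 active = viability at or below 30%; inactive = viability above 30%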;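 also: 100% = median luminescence of DMSO-only cell control wells on each plate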
Jurkat tox 60K = cytotoxicity toward Jurkat cells; AID 463; 1.2% of 56,000 active; inhibition, % at 4 µM; Jurkat E6.1 viability, ATP luminescence, 48 h;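 active = inhibition above the mean inhibition of all tested compounds plus 3 SD, cut at about 28% in these data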
H69AR growth 86K = blocks growth of human H69AR lung tumor cells; H69AR lung tumor viability, ATP luminescence, 72 h; hits give low values; viability, % at 10 µM; 6% of 85,000 active; AID 598;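 active = viability at or below 40%; inactive = viability above 40%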;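 also: multidrug resistant small cell line overexpressing MRP-1 efflux transporter; 100% = mean luminescence of untreated control wells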
Lung fibro prol = blocks proliferation of human lung fibroblasts. LL 47 human lung fibroblast viability, ATP luminescence; hits give low values. viability, % at 10 µM. 1.1% of 85,000 active;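 active = viability at or below 50% in the single dose screen; inactive = viability above 50%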;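 also: compound exposure lasted 72 h before the ATP readout; 100% = median luminescence of untreated cell-only wells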
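test system = LL 47 human lung fibroblasts | amount = 1,150 fibroblasts seeded per well | medium = 15% FBS in IMEM | times = overnight cell rest, 72 h compound treatment at 37 °C | measured by = CellTiter-Glo luminescence measuring cellular ATP | read-out = viability percentage against median untreated-cell control | benchmarks = cell-only wells, no compound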
* marks the source's active call; other numbers are inactive results; x = no result given. This is a sample that favours compounds with a hit; in the whole collection about 6.6% have one here.

SMILES | HUVEC inhibit | Jurkat tox 60K | H69AR growth 86K | Lung fibro prol
CCCC1=C(C(=O)OCC)C(c2ccc(F)cc2)n2ncnc2N1 (centres undefined) | 113.4 | -0.4 | x | 84.0
CCOC(=O)C1=C(C)Nc2ncnn2C1c1cccs1 (centres undefined) | 104.4 | x | 85.5 | 97.4
Cc1nc(CSc2nnc3scc(-c4ccc(Cl)cc4)n23)cs1 | 94.9 | x | 78.0 | 86.8
CCc1cc2cc3c(cc2nc1SCC(=O)N1CCN(C(=O)c2ccco2)CC1)OCO3 | 86.0 | 2.4 | 41.0 | 92.7
CC(=O)c1c(N2CCN(Cc3ccccc3)CC2)[nH]c(-c2ccccc2)nc1=S | 77.3 | 38.1* | 4.6* | 93.4
CCSc1nnc(NC(=O)COc2ccc3ccccc3c2)s1 | 109.8 | x | 90.9 | 94.5
Brc1ccc(-c2nnc3n2C2(CCCC2)Cc2ccccc2-3)o1 | 87.9 | x | 71.6 | 93.4
CCC(=O)n1nc(-c2ccccc2)nc1N | 96.9 | x | 84.6 | 96.7
O=C(O)c1cc(-c2ccc3c(c2)OCO3)nc2ccccc12 | 94.1 | -1.9 | 93.9 | 93.5
CSc1nnnn1-c1ccc(C(=O)OCC(=O)N2CCOCC2)cc1 | 89.5 | 10.2 | 102.5 | 105.4
Cc1ccc(S(=O)(=O)c2cc3c(=O)n4cccc(C)c4nc3n(CC3CCCO3)c2=N)cc1 (centres undefined) | 78.6 | x | 39.8* | 93.9
Cn1c(=O)c2c(nc(Br)n2CC(=O)C23CC4CC(CC(C4)C2)C3)n(C)c1=O | 81.8 | -3.7 | 32.3* | 97.8
O=C(Nc1ccccc1-c1nc2ccccc2s1)c1ccco1 | 46.4 | 6.8 | 37.2* | 82.8
Cc1cccc(CC(=O)Nc2cc(C)c3c(=O)oc4ccccc4c3n2)c1 | 61.8 | x | 11.5* | 87.1
Cc1nc(NCc2ccco2)c2c3c(sc2n1)CCC3 | 20.8* | 36.3* | 47.0 | 61.9
Cc1c(C(=O)NC2CCCc3ccccc32)oc2ccc(S(=O)(=O)N3CCCC3)cc12 (centres undefined) | 50.5 | x | 34.8* | 64.5
CCn1c2ccccc2c2cc(NC(=O)CSc3nnc(-c4ccc(OC)cc4)n3N)ccc21 | 47.7 | x | 27.1* | 55.6
CCOC(=O)CSC1=C(C#N)C(=O)NC2(CCCCC2)S1 | 93.8 | x | 103.0 | 94.3
Cc1cc(NO)nc(-c2ccc(Br)cc2)n1 | 52.1 | 33.9* | 84.1 | 100.6
Cc1ccc2c(c1)N(CC(=O)NCc1cccs1)C(=O)CO2 | 107.2 | x | 101.4 | 104.1
O=C(CSc1ncc(-c2ccccc2)nn1)NCc1ccco1 | 90.8 | -10.8 | 88.9 | 95.9
C=CCn1c(SCC(=O)N2CC(=O)Nc3ccccc32)nc2scc(-c3ccccc3)c2c1=O | 73.8 | x | 26.1* | 98.5
COc1ccc(-n2ncc3c(N4CCN(c5cccc(C)c5C)CC4)ncnc32)cc1 | 18.3* | -3.0 | 7.1* | 23.8*
CCc1c(C)nc2ncnn2c1NCCc1ccc(OC)cc1 | 79.6 | 93.1* | 12.6* | 68.0
CN(C1CCCCC1)S(=O)(=O)c1ccc(S(=O)(=O)N2CCN(C(=O)c3ccccc3F)CC2)cc1 | 97.2 | x | 64.1 | 92.2
SMILES | HUVEC inhibit | Jurkat tox 60K | H69AR growth 86K | Lung fibro prol
COc1ccc(-c2nnc(SCc3c(C)noc3C)n2N)cc1OC | 100.6 | x | 85.5 | 108.9
CCc1ccc(C(=O)COC(=O)c2cnccn2)cc1 | 97.2 | x | 93.2 | 95.6
Oc1ccccc1-c1nc(NCc2ccco2)c2ccccc2n1 | 46.6 | x | 36.0* | 74.2
CCOc1ccc2ccccc2c1C(=O)Nc1cc(=O)n(C)c(=O)n1C | 93.0 | 1.2 | 97.3 | 93.9
O=c1c2c3nc4ccccc4nc3n(-c3cccc(F)c3)c2ncn1Cc1ccc2c(c1)OCO2 | 72.6 | 1.5 | 18.1* | 65.8
O=c1cc(CO)oc(C(Nc2ccccn2)c2ccc(C(F)(F)F)cc2)c1O (centres undefined) | 90.7 | -6.3 | 19.2* | 88.9
CCc1cc2ccc(C)cc2nc1SCC(=O)N1CCN(C(=O)c2ccco2)CC1 | 86.2 | 10.5 | 36.3* | 95.4
CC(C)(C)C(=O)CC1(O)C(=O)N(Cc2ccc(Cl)cc2)c2ccccc21 (centres undefined) | 95.3 | x | 97.6 | 95.8
Brc1cc(Br)c2ncnc(N3CCCCC3)c2c1 | 8.9* | x | 1.7* | 16*
CCCCN1C(=O)CN(CCc2ccccc2)C(=O)C1c1ccc(OC)cc1 (centres undefined) | 104.3 | x | 37.7* | 91.9
Cc1c(C(=O)N2CCCCC2)oc2ccc(S(=O)(=O)N3CC(C)CC(C)C3)cc12 (centres undefined) | x | 32.2* | x | x
c1ccc(-n2ncc3c(NCc4ccco4)ncnc32)cc1 | 73.2 | 26.1 | 28.4* | 92.1
C=CCn1c(O)c(N=NC(=S)Nc2cccc(C)c2)c2ccccc21 | 48.4 | x | 22.0* | 52.0
O=C(Oc1ccccc1)c1c(Cl)cccc1P(=O)(O)O | 95.6 | x | 90.8 | 99.1
Cc1cccc(N(CC(=O)NCc2ccc3c(c2)OCO3)C(=O)CCC(=O)Nc2ccccn2)c1 | 100.2 | -5.0 | 89.2 | 96.4
